Published values gathered from unrelated publications.
Each line is one published result; the experiments were not run side by side.
GSR: Glutathione reductase, mitochondrial (GSR, Homo sapiens, UniProt P00390)
MAOA: Amine oxidase [flavin-containing] A (MAOA, Homo sapiens, UniProt P21397)
Integrin alpha-V/beta-3: Integrin alpha-V/beta-3 (Homo sapiens, UniProt P05106+P06756)
PTPN1: Tyrosine-protein phosphatase non-receptor type 1 (PTPN1, Homo sapiens, UniProt P18031)
Acetylcholinesterase: Acetylcholinesterase (Bos taurus, UniProt P23795)
LDHA: L-lactate dehydrogenase A chain (LDHA, Homo sapiens, UniProt P00338)

| Compound | target | effect on | action | technique | pH | IC50 [µM] |
| --- | --- | --- | --- | --- | --- | --- |
| c1ccc(CCCN2CCN(CCOC(c3ccccc3)c3ccccc3)CC2)cc1 | GSR | enzyme activity | inhibitor | absorbance |  | > 100 |
| COc1cc(Nc2ncc(F)c(Nc3ccc4c(n3)NC(=O)C(C)(C)O4)n2)cc(OC)c1OC | Cathepsin S (CTSS, Homo sapiens, UniProt P25774) | enzyme activity | inhibitor |  |  | 12.6 |
| CNC1CC(c2ccc(Cl)c(Cl)c2)c2ccccc21 (centres unmarked) | GSR | enzyme activity | inhibitor | absorbance |  | > 100 |
| O=C1C[C@H](c2ccc(O)cc2)Oc2cc(O)ccc21 | MAOA | enzyme activity | inhibitor |  |  | 9.97 |
| CC[C@H](C)[C@@H]([C@@H](CC(=O)N1CCC[C@H]1[C@H](OC)[C@@H](C)C(=O)N[C@@H](Cc1ccccc1)C(=O)O)OC)N(C)C(=O)[C@@H](NC(=O)[C@H](C(C)C)N(C)C(=O)CCc1cn(CCOCCOCCOCCOCC(=O)NCc2ccc(CN3C(=O)[C@H]4CC(=O)N[C@H](C(=O)O)CC(=O)NCC(=O)N[C@@H](CCCNC(=N)N)C(=O)NC[C@H]3C(=O)N4)cc2)nn1)C(C)C | Integrin alpha-V/beta-3 | ligand displacement |  |  |  | 0.0107 |
| CC(C)(C)OC(=O)N1CCN(C(=O)C(=O)CC(=O)c2cccc(OCc3ccccc3)c2)CC1 | PTPN1 | enzyme activity | inhibitor | absorbance | pH 7 | 39.5 |
| C#CCN(C)c1nc(NCCCCC2CCN(Cc3ccccc3)CC2)c(C#N)c(-c2ccccc2)c1C#N | MAOA | enzyme activity | inhibitor | fluorescence |  | 11.6 |
| COc1cc2c3cc1Oc1cc(ccc1O)C[C@@H]1c4c(cc(OC)c(O)c4Oc4ccc(cc4)C[C@@H]3N(C)CC2)CC[N+]1(C)C | Acetylcholinesterase | enzyme activity | inhibitor | Ellman |  | 54.4 |
| COc1c(O[C@@H]2O[C@H](CO)[C@@H](O)[C@H](O)[C@H]2O[C@@H]2O[C@H](CO)[C@@H](O)[C@H](O)[C@H]2O)cc2oc(-c3ccc(O)cc3)cc(=O)c2c1O | LDHA | enzyme activity | inhibitor |  | pH 7.4 | > 500 |
| CC(=O)N[C@@H](CS)C(=O)O | Angiotensin-converting enzyme 2 (ACE2, Homo sapiens, UniProt Q9BYF1) | enzyme activity | inhibitor | fluorescence |  | 173 |
| CC[C@H](C)[C@@H]([C@@H](CC(=O)N1CCC[C@H]1[C@H](OC)[C@@H](C)C(=O)N[C@H](C)[C@@H](O)c1ccccc1)OC)N(C)C(=O)[C@@H](NC(=O)[C@H](C(C)C)N(C)C(=O)CCc1cn(CCOCCOCCOCCOCC(=O)NCc2ccc(CN3C(=O)[C@H]4CC(=O)N[C@H](C(=O)O)CC(=O)NCC(=O)N[C@@H](CCCNC(=N)N)C(=O)NC[C@H]3C(=O)N4)cc2)nn1)C(C)C | Integrin alpha-V/beta-3 | ligand displacement |  |  |  | 0.0145 |
| CNC(=O)Oc1cccc2c1OC(C)(C)O2 | Acetylcholinesterase | enzyme activity | inhibitor | Ellman |  | 0.195 |
| COc1ccc(N2CCN(C(c3cccs3)C(C)NC(=O)C(=O)NCc3ccco3)CC2)cc1 (centres unmarked) | PTPN1 | enzyme activity | inhibitor | absorbance | pH 7 | 14.4 |
| CCCCOc1ccc(C(=O)CCN2CCCCC2)cc1 | Histamine H2 receptor (HRH2, Homo sapiens, UniProt P25021) | ligand displacement |  | radioligand |  | 3.13 |
| CCC(CC)CSc1ccccc1OC(=O)NC | Acetylcholinesterase | enzyme activity | inhibitor | Ellman |  | 5.07 |
| C[C@@H]1C/C=C/CCCCC(=O)Cc2cc(O)cc(O)c2C(=O)O1 | Mitogen-activated protein kinase kinase kinase 7 (MAP3K7, Homo sapiens, UniProt O43318) | enzyme activity | inhibitor | ATP luminescence |  | > 10 |
| COc1c(O[C@@H]2O[C@H](CO)[C@@H](O)[C@H](O)[C@H]2O)cc2oc(-c3ccc(O)cc3)cc(=O)c2c1O | LDHA | enzyme activity | inhibitor |  | pH 7.4 | 210 |
| NC(Cc1ccc(C(=O)[P-](F)(F)(F)(F)F)cc1)C(=O)O (centres unmarked) | PTPN1 | enzyme activity | inhibitor |  |  | 104 |
| CNC(=O)Oc1cccc2c1OC(C)(C)C2 | Acetylcholinesterase | enzyme activity | inhibitor | Ellman |  | 0.073 |
| Nc1c(S(=O)(=O)O)cc(Nc2ccc(Nc3nc(Cl)nc(Nc4cccc(S(=O)(=O)O)c4)n3)c(S(=O)(=O)O)c2)c2c1C(=O)c1ccccc1C2=O | P2X purinoceptor 4 (P2RX4, Homo sapiens, UniProt Q99571) | calcium signal | antagonist |  |  | 3.49 |
